Experimental data published in EPA's CvTdb concentration-time database.
Several values for one entry are separate records, joined by “and”; a condition that tells them apart may be missing. Equal entries are not always repeated.

Legend:
human [1] = test: amount in urine after dosing (umol)
Summary of the method: (§1)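 Sampling and analytical methods are those of each source and frequently went unreported. The concentration-versus-time and amount-versus-time points were compiled from published in vivo toxicokinetic studies and two structured collections. Most were digitised from plot screenshots with WebPlotDigitizer, with others copied from tables, in the reported units.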

Rat [2] = test: concentration in liver after dosing; settings: 12 h; dosed: Fluorotelomer alcohol 8+2; 24 mg/kg; oral; Male; Harlan Sprague Dawley
Rat [3] = test: concentration in liver after dosing; settings: 3 h; dosed: Fluorotelomer alcohol 8+2; 24 mg/kg; oral; Male; Harlan Sprague Dawley
Rat [4] = test: concentration in brain after dosing; settings: 3 h; dosed: Fluorotelomer alcohol 8+2; 24 mg/kg; oral; Male; Harlan Sprague Dawley
Rat [5] = test: concentration in plasma after dosing; settings: dosed: Perfluorohexanoic Acid, 40 mg/kg, iv, Male, F344
Rat [6] = test: concentration in plasma after dosing; settings: dosed: Perfluorohexanoic Acid, 40 mg/kg, oral, Male, Harlan Sprague Dawley
Rat [7] = test: concentration in plasma after dosing; settings: 10 h; dosed: Gemfibrozil; 4.29 mg/kg; oral; Male; Sprague-Dawley
Rat [8] = test: concentration in plasma after dosing; settings: 10 min; dosed: Gemfibrozil; 50 mg/kg; oral; Male; Sprague-Dawley
human [9] = test: concentration in expired air after dosing; settings: dosed: trichloroethylene, 100 ppm, inhalation, duration: 4 hr, person
Summary of the method: as §1

Rat [10] = test: concentration in plasma after dosing; settings: dosed: Perfluorooctane Sulfonate, 2 mg/kg, iv, Male, F344
Rat [11] = test: concentration in brain after dosing; settings: 864 h; dosed: Perfluorooctane Sulfonate; 20 mg/kg; oral; Female; F344
Rat [12] = test: concentration in liver after dosing; settings: 1848 h; dosed: Perfluorooctane Sulfonate; 20 mg/kg; oral; Male; Harlan Sprague Dawley
Rat [13] = test: concentration in liver after dosing; settings: 1848 h; dosed: Perfluorooctane Sulfonate; 20 mg/kg; oral; Male; Harlan Sprague Dawley; remark: listed apart in the source

CC(C)(O)C(=O)O [2-hydroxyisobutyrate]
human [1], dosed: methyl tert-butyl ether, oral
Settings | amount in urine
0 h, 5 mg | 0.0411
6.05 h, 15 mg | 3.18
6.268 h, 5 mg | 1.19
12.12 h, 5 mg | 2.99
12.19 h, 15 mg | 8.45
18.04 h, 15 mg | 10.7
18.39 h, 5 mg | 3.79
24.12 h, 15 mg | 9.14
24.44 h, 5 mg | 3.07
29.96 h, 15 mg | 11.8
30.29 h, 5 mg | 3.64
36.26 h, 15 mg | 9.95
36.46 h, 5 mg | 2.37
42.05 h, 15 mg | 4.96
42.31 h, 5 mg | 1.27
48.24 h, 15 mg | 2.63
48.47 h, 5 mg | 0.849
54.1 h, 15 mg | 3.08
54.53 h, 5 mg | 0.89
59.87 h, 15 mg | 1.63
60.27 h, 5 mg | 0.438
66.05 h, 15 mg | 0.953
66.44 h, 5 mg | 0.123
71.92 h, 15 mg | 0.593
72.6 h, 5 mg | 0.0411
77.99 h, 15 mg | 0.596
83.85 h, 15 mg | 0.357
90.03 h, 15 mg | 0.279
95.89 h, 15 mg | 0.322

human [1], inhalation, duration: 4 hr
Settings | amount in urine
0 h, dosed: methyl tert-butyl ether, 4.5 ppm | 10.8
0.116 h, dosed: methyl tert-butyl ether, 38.7 ppm | 17.8
0.1579 h, dosed: ethyl tert-butyl ether, 40.6 ppm | 13.3
0.2123 h, dosed: ethyl tert-butyl ether, 4.5 ppm | 11.1
6 h, dosed: ethyl tert-butyl ether, 40.6 ppm | 41
6.115 h, dosed: ethyl tert-butyl ether, 4.5 ppm | 19.1
6.219 h, dosed: methyl tert-butyl ether, 38.7 ppm | 71.9
6.261 h, dosed: methyl tert-butyl ether, 4.5 ppm | 20.2
12 h, dosed: ethyl tert-butyl ether, 40.6 ppm | 65.3
12 h, dosed: methyl tert-butyl ether, 4.5 ppm | 26.8
12.13 h, dosed: methyl tert-butyl ether, 38.7 ppm | 147
12.31 h, dosed: ethyl tert-butyl ether, 4.5 ppm | 23.3
18 h, dosed: ethyl tert-butyl ether, 40.6 ppm | 61.2
18.26 h, dosed: methyl tert-butyl ether, 4.5 ppm | 21.8
18.32 h, dosed: ethyl tert-butyl ether, 4.5 ppm | 21.5
18.4 h, dosed: methyl tert-butyl ether, 38.7 ppm | 149
24 h, dosed: ethyl tert-butyl ether, 40.6 ppm | 50.2
24 h, dosed: methyl tert-butyl ether, 4.5 ppm | 24.3
24.14 h, dosed: methyl tert-butyl ether, 38.7 ppm | 134
24.23 h, dosed: ethyl tert-butyl ether, 4.5 ppm | 20.8
30 h, dosed: ethyl tert-butyl ether, 40.6 ppm | 70.5
30.26 h, dosed: methyl tert-butyl ether, 4.5 ppm | 27.8
30.41 h, dosed: ethyl tert-butyl ether, 4.5 ppm | 22.2
30.42 h, dosed: methyl tert-butyl ether, 38.7 ppm | 132
36.1 h, dosed: methyl tert-butyl ether, 4.5 ppm | 18.2
36.14 h, dosed: methyl tert-butyl ether, 38.7 ppm | 85.6
36.21 h, dosed: ethyl tert-butyl ether, 40.6 ppm | 51
36.28 h, dosed: ethyl tert-butyl ether, 4.5 ppm | 14.6
42.16 h, dosed: ethyl tert-butyl ether, 40.6 ppm | 41.8
42.16 h, dosed: methyl tert-butyl ether, 4.5 ppm | 14.4
42.29 h, dosed: methyl tert-butyl ether, 38.7 ppm | 63
42.3 h, dosed: ethyl tert-butyl ether, 4.5 ppm | 13.6
48.13 h, dosed: methyl tert-butyl ether, 38.7 ppm | 41.8
48.16 h, dosed: ethyl tert-butyl ether, 40.6 ppm | 34.3
48.47 h, dosed: ethyl tert-butyl ether, 4.5 ppm | 14.4
54.21 h, dosed: ethyl tert-butyl ether, 40.6 ppm | 30.1
54.31 h, dosed: methyl tert-butyl ether, 38.7 ppm | 48.6
60.15 h, dosed: methyl tert-butyl ether, 38.7 ppm | 33.6
60.16 h, dosed: ethyl tert-butyl ether, 40.6 ppm | 37.6
66.16 h, dosed: ethyl tert-butyl ether, 40.6 ppm | 20.9
66.32 h, dosed: methyl tert-butyl ether, 38.7 ppm | 24
72.06 h, dosed: methyl tert-butyl ether, 38.7 ppm | 17.8
72.16 h, dosed: ethyl tert-butyl ether, 40.6 ppm | 17.5

O=C(O)CCC(F)(F)C(F)(F)C(F)(F)C(F)(F)C(F)(F)C(F)(F)C(F)(F)F [Fluorotelomer acid 7+3]
Settings | concentration in brain [ng/g] | concentration in liver [ng/g]
Rat [2] | – | 1580
Rat [3] | – | 2780
Rat [4] | 463 | –

O=C(O)C(F)(F)C(F)(F)C(F)(F)C(F)(F)C(F)(F)F [Perfluorohexanoic Acid]
concentration in plasma [ng/mL]
Settings | 0.5 h | 3 h | 5 min | 9 h
Rat [5] | – | 34.9 | 18500 | –
Rat [6] | 65500 | – | – | 4960

Cc1ccc(C)c(OCCCC(C)(C)C(=O)O)c1 [Gemfibrozil]
Settings | concentration in plasma [ng/mL]
Rat [7] | 189
Rat [8] | 110000

ClC=C(Cl)Cl [trichloroethylene]
human [9]
Settings | concentration in expired air
0.1172 h | 7.17 ppm
0.1972 h | 5.83 ppm
0.3304 h | 5.7 ppm
0.4637 h | 4.83 ppm
0.9967 h | 2.59 ppm
2.009 h | 1.89 ppm
4.021 h | 1.39 ppm
5.993 h | 1.35 ppm
8.019 h | 1.01 ppm
10.04 h | 1.08 ppm
12.02 h | 0.874 ppm
38 s | 21.7 ppm
230 s | 14.3 ppm and 10.8 ppm

CC(O)C(C)(C)O (stereo not given) [2-methyl-2,3-butanediol]
human [1], dosed: tert-amyl methyl ether, inhalation, duration: 4 hr
Settings | amount in urine
0.2902 h, 38.4 ppm | 3.72
6.051 h, 3.8 ppm | 2.15
6.373 h, 38.4 ppm | 16.5
12.12 h, 3.8 ppm | 3.45
12.25 h, 38.4 ppm | 30.5
18.08 h, 3.8 ppm | 2.56
18.3 h, 38.4 ppm | 29.8
24.08 h, 3.8 ppm | 3.27
24.35 h, 38.4 ppm | 31.2
30.04 h, 3.8 ppm | 2.77
30.25 h, 38.4 ppm | 25.2
36.13 h, 3.8 ppm | 2.42
36.31 h, 38.4 ppm | 28.1
42.02 h, 3.8 ppm | 1.67
42.34 h, 38.4 ppm | 17
47.89 h, 3.8 ppm | 2.12
48.2 h, 38.4 ppm | 23.9
54.05 h, 3.8 ppm | 1.93
54.23 h, 38.4 ppm | 14.1
59.94 h, 3.8 ppm | 1.6
60.36 h, 38.4 ppm | 18.1
66.02 h, 3.8 ppm | 1.63
66.19 h, 38.4 ppm | 12.1
71.9 h, 3.8 ppm | 1.44
72.24 h, 38.4 ppm | 11.2
225 s, 3.8 ppm | 0.476

human [1], dosed: tert-amyl methyl ether, oral
Settings | amount in urine
0.2379 h, 5 mg | 0.118
6.002 h, 15 mg | 1.07
6.23 h, 5 mg | 0.379
11.79 h, 15 mg | 1.97
12.07 h, 5 mg | 0.593
17.9 h, 15 mg | 2.14
18.15 h, 5 mg | 0.435
24 h, 15 mg | 2.43
24.24 h, 5 mg | 0.394
29.83 h, 15 mg | 2.27
30.07 h, 5 mg | 0.532
35.87 h, 15 mg | 2.31
36.08 h, 5 mg | 0.4
41.73 h, 15 mg | 1.29
42.17 h, 5 mg | 0.374
47.83 h, 15 mg | 1.66
48.27 h, 5 mg | 0.367
53.95 h, 15 mg | 1.48
54.08 h, 5 mg | 0.38
59.71 h, 15 mg | 1.02
60.18 h, 5 mg | 0.324
65.84 h, 15 mg | 0.758
66.2 h, 5 mg | 0.264
71.94 h, 15 mg | 1.05
72 h, 5 mg | 0.243
77.76 h, 15 mg | 1.07
78.1 h, 5 mg | 0.243
83.97 h, 15 mg | 0.611
84.2 h, 5 mg | 0.244
89.71 h, 15 mg | 0.61
90 h, 5 mg | 0.214
95.84 h, 15 mg | 0.463
96.03 h, 5 mg | 0.188
235 s, 15 mg | 0.223

O=S(=O)([O-])C(F)(F)C(F)(F)C(F)(F)C(F)(F)C(F)(F)C(F)(F)C(F)(F)C(F)(F)F [Perfluorooctane Sulfonate]
Rat [10]
Settings | concentration in plasma [ng/mL]
12 h | 4350
864 h | 995
3216 h | 99.5

Settings | concentration in brain [ng/g] | concentration in liver [ng/g]
Rat [11] | 2700 | –
Rat [12] | – | 59600
Rat [13] | – | 51700
